Measured values as given in ChEMBL document CHEMBL1142180, “First characterization of fluoroquinolone resistance in Streptococcus suis” (2007).
≈ marks a conversion by molar mass, not a printed value.

Tests used:
Format in all cases: functional
[1] = tested on: Streptococcus suis; assay: Antibacterial activity against Streptococcus suis BB1005 isolate in presence of 10 ug/ml reserpine after 24 hrs
How it was run: (§1)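 Broth microdilution MIC assay against S. suis collection strain or Spanish/South American swine clinical isolates, incubated at 37°C for 24 h; MIC reported in μg/ml.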

[2] = tested on: Streptococcus suis; assay: Antibacterial activity against Streptococcus suis BB1013 isolate in presence of 10 ug/ml reserpine after 24 hrs
How it was run: (§2)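 Clinical swine S. suis isolates; MIC by microdilution, 37°C for 24 h, ciprofloxacin tested with reserpine added; MIC reported in μg/ml.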

[3] = tested on: Streptococcus suis; assay: Antibacterial activity against Streptococcus suis BB1008 isolate in presence of 10 ug/ml reserpine after 24 hrs; how it was run: as §1
[4] = tested on: Streptococcus suis; assay: Antibacterial activity against Streptococcus suis BB1001 isolate after 24 hrs; how it was run: as §1
[5] = tested on: Streptococcus suis; assay: Antibacterial activity against Streptococcus suis BB1012 isolate after 24 hrs; how it was run: as §1
[6] = tested on: Streptococcus suis; assay: Antibacterial activity against Streptococcus suis BB1009 isolate in presence of 10 ug/ml reserpine after 24 hrs; how it was run: as §2
[7] = tested on: Streptococcus suis; assay: Antibacterial activity against Streptococcus suis BB1015 isolate after 24 hrs; how it was run: as §1
[8] = tested on: Streptococcus suis; assay: Antibacterial activity against Streptococcus suis BB1004 isolate in presence of 10 ug/ml reserpine after 24 hrs; how it was run: as §1
[9] = tested on: Streptococcus suis; assay: Antibacterial activity against Streptococcus suis BB1012 isolate in presence of 10 ug/ml reserpine after 24 hrs; how it was run: as §2
[10] = tested on: Streptococcus suis; assay: Antibacterial activity against Streptococcus suis BB1016 isolate after 24 hrs; how it was run: as §1
[11] = tested on: Streptococcus suis; assay: Antibacterial activity against Streptococcus suis ATCC 43765 after 24 hrs; settings: ATCC 43765, 24 h; how it was run: as §1
[12] = tested on: Streptococcus suis; assay: Antibacterial activity against Streptococcus suis BB1001 isolate in presence of 10 ug/ml reserpine after 24 hrs; how it was run: as §1
[13] = tested on: Streptococcus suis; assay: Antibacterial activity against Streptococcus suis BB1011 isolate after 24 hrs
[14] = tested on: Streptococcus suis; assay: Antibacterial activity against Streptococcus suis BB1007 isolate in presence of 10 ug/ml reserpine after 24 hrs; how it was run: as §1
[15] = tested on: Streptococcus suis; assay: Antibacterial activity against Streptococcus suis BB1009 isolate after 24 hrs; how it was run: as §1
[16] = tested on: Streptococcus suis; assay: Antibacterial activity against Streptococcus suis BB1017 isolate after 24 hrs; how it was run: as §1
[17] = tested on: Streptococcus suis; assay: Antibacterial activity against Streptococcus suis BB1004 isolate after 24 hrs; how it was run: as §1
[18] = tested on: Streptococcus suis; assay: Antibacterial activity against Streptococcus suis BB1016 isolate in presence of 10 ug/ml reserpine after 24 hrs; how it was run: as §2
[19] = tested on: Streptococcus suis; assay: Antibacterial activity against Streptococcus suis BB1008 isolate after 24 hrs; how it was run: as §1
[20] = tested on: Streptococcus suis; assay: Antibacterial activity against Streptococcus suis BB1013 isolate after 24 hrs; how it was run: as §1
[21] = tested on: Streptococcus suis; assay: Antibacterial activity against Streptococcus suis BB1014 isolate in presence of 10 ug/ml reserpine after 24 hrs; how it was run: as §2
[22] = tested on: Streptococcus suis; assay: Antibacterial activity against Streptococcus suis BB1014 isolate after 24 hrs; how it was run: as §1
[23] = tested on: Streptococcus suis; assay: Antibacterial activity against Streptococcus suis BB1010 isolate after 24 hrs; how it was run: as §1
[24] = tested on: Streptococcus suis; assay: Antibacterial activity against Streptococcus suis BB1017 isolate in presence of 10 ug/ml reserpine after 24 hrs; how it was run: as §2
[25] = tested on: Streptococcus suis; assay: Antibacterial activity against Streptococcus suis ATCC 43765 in presence of 10 ug/ml reserpine after 24 hrs; settings: ATCC 43765, 24 h; how it was run: as §1
[26] = tested on: Streptococcus suis; assay: Antibacterial activity against Streptococcus suis BB1015 isolate in presence of 10 ug/ml reserpine after 24 hrs; how it was run: as §2
[27] = tested on: Streptococcus suis; assay: Antibacterial activity against Streptococcus suis BB1005 isolate after 24 hrs; how it was run: as §1
[28] = tested on: Streptococcus suis; assay: Antibacterial activity against Streptococcus suis BB1011 isolate in presence of 10 ug/ml reserpine after 24 hrs; how it was run: as §2
[29] = tested on: Streptococcus suis; assay: Antibacterial activity against Streptococcus suis BB1003 isolate after 24 hrs; how it was run: as §1
[30] = tested on: Streptococcus suis; assay: Antibacterial activity against Streptococcus suis BB1006 isolate after 24 hrs; how it was run: as §1
[31] = tested on: Streptococcus suis; assay: Antibacterial activity against Streptococcus suis BB1002 isolate in presence of 10 ug/ml reserpine after 24 hrs; how it was run: as §1
[32] = tested on: Streptococcus suis; assay: Antibacterial activity against Streptococcus suis BB1003 isolate in presence of 10 ug/ml reserpine after 24 hrs; how it was run: as §1
[33] = tested on: Streptococcus suis; assay: Antibacterial activity against Streptococcus suis BB1006 isolate in presence of 10 ug/ml reserpine after 24 hrs; how it was run: as §1
[34] = tested on: Streptococcus suis; assay: Antibacterial activity against Streptococcus suis BB1002 isolate after 24 hrs; how it was run: as §1
[35] = tested on: Streptococcus suis; assay: Antibacterial activity against Streptococcus suis BB1010 isolate in presence of 10 ug/ml reserpine after 24 hrs; how it was run: as §2
[36] = tested on: Streptococcus suis; assay: Antibacterial activity against Streptococcus suis BB1007 isolate after 24 hrs; how it was run: as §1

O=C(O)c1cn(C2CC2)c2cc(N3CCNCC3)c(F)cc2c1=O [CIPROFLOXACIN] was tested, and the MIC [1] was 0.5 µg/mL, the MIC [2] was 16 µg/mL and the MIC [3] was 32 µg/mL. It also gave an MIC [4] of 0.5 µg/mL (≈ 1.51 µM), an MIC [5] of 32 µg/mL (≈ 96.6 µM) and an MIC [6] of 16 µg/mL. For the same molecule, the MIC [7] was 32 µg/mL (≈ 96.6 µM), the MIC [8] was 0.5 µg/mL and the MIC [9] was 16 µg/mL. For the same molecule, the MIC [10] was 32 µg/mL (≈ 96.6 µM), the MIC [11] was 0.5 µg/mL (≈ 1.51 µM) and the MIC [12] was 0.5 µg/mL. The MIC [13] was 16 µg/mL (≈ 48.3 µM), the MIC [14] was 4 µg/mL and the MIC [15] was 32 µg/mL (≈ 96.6 µM). It also gave an MIC [16] of 64 µg/mL (≈ 193 µM), an MIC [17] of 0.5 µg/mL (≈ 1.51 µM) and an MIC [18] of 16 µg/mL. For the same molecule, the MIC [19] was 64 µg/mL (≈ 193 µM), the MIC [20] was 64 µg/mL (≈ 193 µM) and the MIC [21] was 16 µg/mL. It also gave an MIC [22] of 64 µg/mL (≈ 193 µM), an MIC [23] of 32 µg/mL (≈ 96.6 µM) and an MIC [24] of 16 µg/mL. It also gave an MIC [25] of 0.5 µg/mL, an MIC [26] of 16 µg/mL and an MIC [27] of 0.5 µg/mL (≈ 1.51 µM). For the same molecule, the MIC [28] was 16 µg/mL, the MIC [29] was 0.5 µg/mL (≈ 1.51 µM) and the MIC [30] was 2 µg/mL (≈ 6.04 µM). It also gave an MIC [31] of 0.5 µg/mL, an MIC [32] of 0.5 µg/mL and an MIC [33] of 1 µg/mL. The MIC [34] was 0.5 µg/mL (≈ 1.51 µM) and the MIC [35] was 16 µg/mL.

With CCN1CCN(c2cc3c(cc2F)c(=O)c(C(=O)O)cn3C2CC2)CC1 [ENROFLOXACIN] the MIC [4] was 0.5 µg/mL (≈ 1.39 µM), the MIC [5] was 8 µg/mL (≈ 22.3 µM) and the MIC [7] was 16 µg/mL (≈ 44.5 µM). It also gave an MIC [10] of 8 µg/mL (≈ 22.3 µM), an MIC [11] of 0.5 µg/mL (≈ 1.39 µM) and an MIC [13] of 16 µg/mL (≈ 44.5 µM). For the same molecule, the MIC [15] was 16 µg/mL (≈ 44.5 µM), the MIC [16] was 16 µg/mL (≈ 44.5 µM) and the MIC [17] was 0.5 µg/mL (≈ 1.39 µM). The MIC [19] was 32 µg/mL (≈ 89 µM), the MIC [20] was 8 µg/mL (≈ 22.3 µM) and the MIC [22] was 16 µg/mL (≈ 44.5 µM). It also gave an MIC [23] of 32 µg/mL (≈ 89 µM), an MIC [27] of 0.25 µg/mL (≈ 0.696 µM) and an MIC [29] of 0.5 µg/mL (≈ 1.39 µM). For the same molecule, the MIC [30] was 1 µg/mL (≈ 2.78 µM), the MIC [36] was 4 µg/mL (≈ 11.1 µM) and the MIC [34] was 0.5 µg/mL (≈ 1.39 µM).

Molecule C[C@H]1COc2c(N3CCN(C)CC3)c(F)cc3c(=O)c(C(=O)O)cn1c23.C[C@H]1COc2c(N3CCN(C)CC3)c(F)cc3c(=O)c(C(=O)O)cn1c23.O [LEVOFLOXACIN] has an MIC [4] of 1 µg/mL, an MIC [5] of 16 µg/mL and an MIC [7] of 16 µg/mL. The MIC [10] was 32 µg/mL, the MIC [11] was 1 µg/mL and the MIC [13] was 16 µg/mL. The MIC [15] was 16 µg/mL, the MIC [16] was 64 µg/mL and the MIC [17] was 1 µg/mL. The MIC [19] was 16 µg/mL, the MIC [20] was 16 µg/mL and the MIC [22] was 32 µg/mL. For the same molecule, the MIC [23] was 32 µg/mL, the MIC [27] was 0.5 µg/mL and the MIC [29] was 0.5 µg/mL. For the same molecule, the MIC [30] was 1 µg/mL, the MIC [36] was 2 µg/mL and the MIC [34] was 1 µg/mL.

With CCn1cc(C(=O)O)c(=O)c2ccc(C)nc21 [NALIDIXIC ACID] the MIC [4] was > 64 µg/mL, the MIC [5] was > 64 µg/mL and the MIC [7] was > 64 µg/mL. For the same molecule, the MIC [10] was > 64 µg/mL, the MIC [11] was > 64 µg/mL and the MIC [13] was > 64 µg/mL. For the same molecule, the MIC [15] was > 64 µg/mL, the MIC [16] was > 64 µg/mL and the MIC [17] was > 64 µg/mL. For the same molecule, the MIC [19] was > 64 µg/mL, the MIC [20] was > 64 µg/mL and the MIC [22] was > 64 µg/mL. For the same molecule, the MIC [23] was > 64 µg/mL, the MIC [27] was > 64 µg/mL and the MIC [29] was > 64 µg/mL. The MIC [30] was > 64 µg/mL, the MIC [36] was > 64 µg/mL and the MIC [34] was > 64 µg/mL.

With CCn1cc(C(=O)O)c(=O)c2cc(F)c(N3CCNCC3)cc21 [NORFLOXACIN] the MIC [4] was 2 µg/mL (≈ 6.26 µM), the MIC [5] was > 64 µg/mL and the MIC [7] was > 64 µg/mL. For the same molecule, the MIC [10] was > 64 µg/mL, the MIC [11] was 4 µg/mL (≈ 12.5 µM) and the MIC [13] was 32 µg/mL (≈ 100 µM). The MIC [15] was 32 µg/mL (≈ 100 µM), the MIC [16] was > 64 µg/mL and the MIC [17] was 2 µg/mL (≈ 6.26 µM). For the same molecule, the MIC [19] was > 64 µg/mL, the MIC [20] was > 64 µg/mL and the MIC [22] was > 64 µg/mL. For the same molecule, the MIC [23] was > 64 µg/mL, the MIC [27] was 4 µg/mL (≈ 12.5 µM) and the MIC [29] was 4 µg/mL (≈ 12.5 µM). The MIC [30] was 32 µg/mL (≈ 100 µM), the MIC [36] was 16 µg/mL (≈ 50.1 µM) and the MIC [34] was 2 µg/mL (≈ 6.26 µM).
